# Data from ChEMBL document CHEMBL2401738, “Construction and functionalization of pyranone ring fused with pyran moiety: design and synthesis of novel pyrano[4,3-b]pyran-5(4H)-ones as potential inhibitors of sirtuins” (Bioorg Med Chem Lett, 2013).
# Tested on: Saccharomyces cerevisiae
# Test: Inhibition of Saccharomyces cerevisiae TEL::URA3 SIR2-mediated URA3 reporter gene silencing at 50 uM after 24 to 48 hrs in presence of 5-FOA relative to control
# In short: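 Yeast strain with telomere-integrated URA3 reporter. Sir2 silencing of URA3 allows growth in 5-fluoroorotic acid, and inhibition of the yeast SIRT1 homologue Sir2 is scored by reduced growth in 5-FOA. Stereoisomer mixtures were tested unseparated at a single fixed concentration of 50.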
row,SMILES,inhibition
1,CC1(C)CC(=O)C2=C(C1)Oc1c(I)c(C3(O)CCCCC3)oc(=O)c1C2c1ccc(F)cc1 (configuration not stated),25.3%
2,CCCCC#Cc1c(-c2ccccc2)oc(=O)c2c1OC1=C(C(=O)CC(C)(C)C1)C2c1cccc(O)c1 (configuration not stated),1.01%
3,CCC1C2=C(CC(C)(C)CC2=O)Oc2c(I)c(-c3ccccc3)oc(=O)c21 (configuration not stated),43.9%
4,CCOC(=O)C1=C(C)Oc2c(I)c(-c3ccccc3)oc(=O)c2C1c1cccc(F)c1 (configuration not stated),0.5%
5,CC1(C)CC(=O)C2=C(C1)Oc1c(I)c(-c3ccccc3)oc(=O)c1C2c1ccc(F)cc1 (configuration not stated),49.5%
6,CC1(C)CC(=O)C2=C(C1)Oc1c(-c3ccccc3)c(-c3ccccc3)oc(=O)c1C2c1cccc(O)c1 (configuration not stated),3.3%
7,CCOC(=O)C1=C(C)Oc2c(-c3ccc(O)cc3)c(-c3ccccc3)oc(=O)c2C1c1cccc(F)c1 (configuration not stated),1.51%
8,CC1(C)CC(=O)C2=C(C1)Oc1c(I)c(-c3ccccc3)oc(=O)c1C2c1ccco1 (configuration not stated),15.3%
9,COc1ccc(C2C3=C(CC(C)(C)CC3=O)Oc3c(I)c(-c4ccccc4)oc(=O)c32)cc1 (configuration not stated),32.4%
10,CC1(C)CC(=O)C2=C(C1)Oc1c(I)c(-c3ccccc3)oc(=O)c1C2c1cccs1 (configuration not stated),43.2%

# Tested on: not listed separately
# Test: (§1) Inhibition of Saccharomyces cerevisiae TEL::URA3 SIR2-mediated URA3 reporter gene silencing after 24 to 48 hrs in presence of 5-FOA
# In short: (§2)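 Yeast cell-based reporter silencing assay with URA3 integrated in the telomeric region. Sir2-mediated silencing of URA3 permits growth in 5-fluoroorotic acid, so Sir2 inhibition is read as loss of growth on 5-FOA. Compounds were tested as unseparated stereoisomer mixtures over a dose range, and IC50 was taken from the dose-response.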
row,SMILES,IC50
1,CCC1C2=C(CC(C)(C)CC2=O)Oc2c(I)c(-c3ccccc3)oc(=O)c21 (configuration not stated),78 µM

# Tested on: Saccharomyces cerevisiae
# Test: as §1
# In short: as §2
row,SMILES,inhibition
1,CCC1C2=C(CC(C)(C)CC2=O)Oc2c(I)c(-c3ccccc3)oc(=O)c21 (configuration not stated),Dose-dependent effect
